Results published in ChEMBL document CHEMBL3243962, “Antileukemic activity of derivatives of 1,2-dimethyl-3,4-bis(hydroxymethyl)-5-phenylpyrrole bis(N-methylcarbamate)” (J Med Chem, 1979).

Legend:
[1] = system: Mus musculus; assay: Toxicity in mouse P388 cells allografted CD2F1 mouse assessed as body weight loss at 50 mg/kg, ip of total 9 doses starting 24 hrs post tumor inoculation measured on day 5 of inoculation relative to control; type: organism-based; set-up: dose 50 mg/kg, route intraperitoneal; conditions: in vivo
Summary of the method: (§1)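 Male CD2F1 mice inoculated ip with 6×10^6 P388 leukemia cells. Compounds given ip as distilled water–Tween 80 suspension, nine daily doses starting 24 h after inoculation; six mice per dose group. Treated-minus-control body-weight change (T − C) and toxicity-day survivors recorded on day 5 (4 days after first dose).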

[2] = system: Mus musculus; assay: Toxicity in mouse P388 cells allografted CD2F1 mouse assessed as body weight loss at 100 mg/kg, ip of total 9 doses starting 24 hrs post tumor inoculation measured on day 5 of inoculation relative to control; type: organism-based; set-up: dose 100 mg/kg, route intraperitoneal; conditions: in vivo; summary of the method: as §1
[3] = system: Mus musculus; assay: Toxicity in mouse P388 cells allografted CD2F1 mouse assessed as mouse survival at 25 mg/kg, ip of total 9 doses starting 24 hrs post tumor inoculation measured on day 5 of inoculation relative to control; type: organism-based; set-up: dose 25 mg/kg, route intraperitoneal; conditions: in vivo
Summary of the method: (§2)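 Male CD2F1 mice bearing ip P388 leukemia (6×10^6 cells) were dosed ip with nine daily doses in distilled water–Tween 80 suspension, starting 24 h after inoculation. Survivors per group of 6 were counted on day 5, i.e. 4 days after the first dose. Body-weight change of treated minus control mice was also recorded.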

[4] = system: Mus musculus; assay: Toxicity in mouse P388 cells allografted CD2F1 mouse assessed as mouse survival at 100 mg/kg, ip of total 9 doses starting 24 hrs post tumor inoculation measured on day 5 of inoculation relative to control; type: organism-based; set-up: dose 100 mg/kg, route intraperitoneal; conditions: in vivo; summary of the method: as §2
[5] = system: Mus musculus; assay: Toxicity in mouse P388 cells allografted CD2F1 mouse assessed as mouse survival at 200 mg/kg, ip of total 9 doses starting 24 hrs post tumor inoculation measured on day 5 of inoculation relative to control; type: organism-based; set-up: dose 200 mg/kg, route intraperitoneal; conditions: in vivo; summary of the method: as §2
[6] = system: Mus musculus; assay: Toxicity in mouse P388 cells allografted CD2F1 mouse assessed as body weight loss at 12.5 mg/kg, ip of total 9 doses starting 24 hrs post tumor inoculation measured on day 5 of inoculation relative to control; type: organism-based; set-up: dose 12.5 mg/kg, route intraperitoneal; conditions: in vivo; summary of the method: as §1
[7] = system: Mus musculus; assay: Toxicity in mouse P388 cells allografted CD2F1 mouse assessed as mouse survival at 12.5 mg/kg, ip of total 9 doses starting 24 hrs post tumor inoculation measured on day 5 of inoculation relative to control; type: organism-based; set-up: dose 12.5 mg/kg, route intraperitoneal; conditions: in vivo; summary of the method: as §2
[8] = system: P388; assay: Antitumor activity against mouse P388 cells allografted in CD2F1 mouse assessed as increase in mouse survival at 50 mg/kg, ip of total 9 doses starting 24 hrs post tumor inoculation measured on day 5 of inoculation relative to control; type: functional; conditions: route intraperitoneal
Summary of the method: (§3)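 Male CD2F1 mice inoculated ip with 6×10^6 P388 leukemia cells. Dosing was ip as a suspension in distilled water–Tween 80, nine daily doses starting 24 h after inoculation. Activity was read as median survival time of treated vs control mice (% T/C); % T/C ≥ 120 was considered significant. Groups were 6 mice.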

[9] = system: P388; assay: Antitumor activity against mouse P388 cells allografted in CD2F1 mouse assessed as increase in mouse survival at 12.5 mg/kg, ip of total 9 doses starting 24 hrs post tumor inoculation measured on day 5 of inoculation relative to control; type: functional; conditions: route intraperitoneal; summary of the method: as §3
[10] = system: P388; assay: Antitumor activity against mouse P388 cells allografted in CD2F1 mouse assessed as increase in mouse survival at 25 mg/kg, ip of total 9 doses starting 24 hrs post tumor inoculation measured on day 5 of inoculation relative to control; type: functional; conditions: route intraperitoneal; summary of the method: as §3
[11] = system: Mus musculus; assay: Toxicity in mouse P388 cells allografted CD2F1 mouse assessed as mouse survival at 50 mg/kg, ip of total 9 doses starting 24 hrs post tumor inoculation measured on day 5 of inoculation relative to control; type: organism-based; set-up: dose 50 mg/kg, route intraperitoneal; conditions: in vivo; summary of the method: as §2
[12] = system: Mus musculus; assay: Toxicity in mouse P388 cells allografted CD2F1 mouse assessed as body weight loss at 25 mg/kg, ip of total 9 doses starting 24 hrs post tumor inoculation measured on day 5 of inoculation relative to control; type: organism-based; set-up: dose 25 mg/kg, route intraperitoneal; conditions: in vivo; summary of the method: as §1
[13] = system: Mus musculus; assay: Toxicity in mouse P388 cells allografted CD2F1 mouse assessed as body weight loss at 200 mg/kg, ip of total 9 doses starting 24 hrs post tumor inoculation measured on day 5 of inoculation relative to control; type: organism-based; set-up: dose 200 mg/kg, route intraperitoneal; conditions: in vivo; summary of the method: as §1
[14] = system: P388; assay: Antitumor activity against mouse P388 cells allografted in CD2F1 mouse assessed as increase in mouse survival at 200 mg/kg, ip of total 9 doses starting 24 hrs post tumor inoculation measured on day 5 of inoculation relative to control; type: functional; conditions: route intraperitoneal; summary of the method: as §3
[15] = system: P388; assay: Antitumor activity against mouse P388 cells allografted in CD2F1 mouse assessed as increase in mouse survival at 100 mg/kg, ip of total 9 doses starting 24 hrs post tumor inoculation measured on day 5 of inoculation relative to control; type: functional; conditions: route intraperitoneal; summary of the method: as §3
[16] = system: Mus musculus; assay: Toxicity in mouse P388 cells allografted CD2F1 mouse assessed as mouse survival at 30 mg/kg, ip of total 9 doses starting 24 hrs post tumor inoculation measured on day 5 of inoculation relative to control; type: organism-based; set-up: dose 30 mg/kg, route intraperitoneal; conditions: in vivo; summary of the method: as §2
[17] = system: Mus musculus; assay: Toxicity in mouse P388 cells allografted CD2F1 mouse assessed as body weight loss at 60 mg/kg, ip of total 9 doses starting 24 hrs post tumor inoculation measured on day 5 of inoculation relative to control; type: organism-based; set-up: dose 60 mg/kg, route intraperitoneal; conditions: in vivo; summary of the method: as §1
[18] = system: Mus musculus; assay: Toxicity in mouse P388 cells allografted CD2F1 mouse assessed as body weight loss at 120 mg/kg, ip of total 9 doses starting 24 hrs post tumor inoculation measured on day 5 of inoculation relative to control; type: organism-based; set-up: dose 120 mg/kg, route intraperitoneal; conditions: in vivo; summary of the method: as §1
[19] = system: Mus musculus; assay: Toxicity in mouse P388 cells allografted CD2F1 mouse assessed as body weight loss at 15 mg/kg, ip of total 9 doses starting 24 hrs post tumor inoculation measured on day 5 of inoculation relative to control; type: organism-based; set-up: dose 15 mg/kg, route intraperitoneal; conditions: in vivo; summary of the method: as §1
[20] = system: P388; assay: Antitumor activity against mouse P388 cells allografted in CD2F1 mouse assessed as increase in mouse survival at 15 mg/kg, ip of total 9 doses starting 24 hrs post tumor inoculation measured on day 5 of inoculation relative to control; type: functional; conditions: route intraperitoneal; summary of the method: as §3
[21] = system: P388; assay: Antitumor activity against mouse P388 cells allografted in CD2F1 mouse assessed as increase in mouse survival at 30 mg/kg, ip of total 9 doses starting 24 hrs post tumor inoculation measured on day 5 of inoculation relative to control; type: functional; conditions: route intraperitoneal; summary of the method: as §3
[22] = system: Mus musculus; assay: Toxicity in mouse P388 cells allografted CD2F1 mouse assessed as mouse survival at 15 mg/kg, ip of total 9 doses starting 24 hrs post tumor inoculation measured on day 5 of inoculation relative to control; type: organism-based; set-up: dose 15 mg/kg, route intraperitoneal; conditions: in vivo; summary of the method: as §2
[23] = system: P388; assay: Antitumor activity against mouse P388 cells allografted in CD2F1 mouse assessed as increase in mouse survival at 60 mg/kg, ip of total 9 doses starting 24 hrs post tumor inoculation measured on day 5 of inoculation relative to control; type: functional; conditions: route intraperitoneal; summary of the method: as §3
[24] = system: Mus musculus; assay: Toxicity in mouse P388 cells allografted CD2F1 mouse assessed as body weight loss at 7.5 mg/kg, ip of total 9 doses starting 24 hrs post tumor inoculation measured on day 5 of inoculation relative to control; type: organism-based; set-up: dose 7.5 mg/kg, route intraperitoneal; conditions: in vivo; summary of the method: as §1
[25] = system: Mus musculus; assay: Toxicity in mouse P388 cells allografted CD2F1 mouse assessed as mouse survival at 7.5 mg/kg, ip of total 9 doses starting 24 hrs post tumor inoculation measured on day 5 of inoculation relative to control; type: organism-based; set-up: dose 7.5 mg/kg, route intraperitoneal; conditions: in vivo; summary of the method: as §2
[26] = system: P388; assay: Antitumor activity against mouse P388 cells allografted in CD2F1 mouse assessed as increase in mouse survival at 7.5 mg/kg, ip of total 9 doses starting 24 hrs post tumor inoculation measured on day 5 of inoculation relative to control; type: functional; conditions: route intraperitoneal; summary of the method: as §3
[27] = system: Mus musculus; assay: Toxicity in mouse P388 cells allografted CD2F1 mouse assessed as body weight loss at 30 mg/kg, ip of total 9 doses starting 24 hrs post tumor inoculation measured on day 5 of inoculation relative to control; type: organism-based; set-up: dose 30 mg/kg, route intraperitoneal; conditions: in vivo; summary of the method: as §1
[28] = system: Mus musculus; assay: Toxicity in mouse P388 cells allografted CD2F1 mouse assessed as body weight loss at 3.75 mg/kg, ip of total 9 doses starting 24 hrs post tumor inoculation measured on day 5 of inoculation relative to control; type: organism-based; set-up: dose 3.75 mg/kg, route intraperitoneal; conditions: in vivo; summary of the method: as §1
[29] = system: Mus musculus; assay: Toxicity in mouse P388 cells allografted CD2F1 mouse assessed as mouse survival at 1.88 mg/kg, ip of total 9 doses starting 24 hrs post tumor inoculation measured on day 5 of inoculation relative to control; type: organism-based; set-up: dose 1.88 mg/kg, route intraperitoneal; conditions: in vivo; summary of the method: as §2
[30] = system: P388; assay: Antitumor activity against mouse P388 cells allografted in CD2F1 mouse assessed as increase in mouse survival at 3.75 mg/kg, ip of total 9 doses starting 24 hrs post tumor inoculation measured on day 5 of inoculation relative to control; type: functional; conditions: route intraperitoneal; summary of the method: as §3
[31] = system: Mus musculus; assay: Toxicity in mouse P388 cells allografted CD2F1 mouse assessed as mouse survival at 3.75 mg/kg, ip of total 9 doses starting 24 hrs post tumor inoculation measured on day 5 of inoculation relative to control; type: organism-based; set-up: dose 3.75 mg/kg, route intraperitoneal; conditions: in vivo; summary of the method: as §2
[32] = system: Mus musculus; assay: Toxicity in mouse P388 cells allografted CD2F1 mouse assessed as body weight loss at 1.88 mg/kg, ip of total 9 doses starting 24 hrs post tumor inoculation measured on day 5 of inoculation relative to control; type: organism-based; set-up: dose 1.88 mg/kg, route intraperitoneal; conditions: in vivo; summary of the method: as §1
[33] = system: P388; assay: Antitumor activity against mouse P388 cells allografted in CD2F1 mouse assessed as increase in mouse survival at 1.88 mg/kg, ip of total 9 doses starting 24 hrs post tumor inoculation measured on day 5 of inoculation relative to control; type: functional; conditions: route intraperitoneal; summary of the method: as §3

Compound | Activity [1] [g] | Activity [2] [g] | Activity [3] | Activity [4] | Activity [5] | Activity [6] [g] | Activity [7] | T/C [8] [%] | T/C [9] [%] | T/C [10] [%] | Activity [11] | Activity [12] [g] | Activity [13] [g] | T/C [14] [%] | T/C [15] [%] | Activity [16] | Activity [19] [g] | T/C [20] [%] | T/C [21] [%] | Activity [22] | further results
CNC(=O)OCc1c(COC(=O)NC)c(-c2ccc(S(C)(=O)=O)cc2)n(C)c1C | 1.1 | 2.1 | Non-toxic | Non-toxic | Non-toxic | 0.4 | Non-toxic | 162 | 136 | 144 | Non-toxic | 0.8 | 3.7 | 198 | 180 | – | – | – | – | – | –
CCCCOc1ccc(-c2c(COC(=O)NC)c(COC(=O)NC)c(C)n2C)cc1 | – | – | – | – | – | – | – | – | – | – | – | – | – | – | – | Non-toxic | 2.1 | 146 | 144 | Non-toxic | Activity [17]: 4.1 g; Activity [18]: 3.4 g; T/C [23]: 90%; Activity [24]: 1.3 g; Activity [25]: Non-toxic; T/C [26]: 137%; Activity [27]: 2.8 g
CNC(=O)OCc1c(COC(=O)NC)c(-c2ccc(-c3ccccc3)cc2)n(C)c1C | – | – | – | – | – | – | – | – | – | – | – | – | – | – | – | Non-toxic | 3.1 | 153 | 144 | Non-toxic | Activity [28]: 1.3 g; Activity [29]: Non-toxic; T/C [30]: 144%; Activity [31]: Non-toxic; Activity [24]: 2.2 g; Activity [25]: Non-toxic; T/C [26]: 144%; Activity [27]: 3.6 g; Activity [32]: 0.6 g; T/C [33]: 135%
CNC(=O)OCc1c(COC(=O)NC)c(-c2ccc(Sc3ccccc3)cc2)n(C)c1C | 2.1 | 3.3 | Non-toxic | Non-toxic | Non-toxic | 0.9 | Non-toxic | 162 | 142 | 146 | Non-toxic | 2.1 | 3 | 108 | 171 | – | – | – | – | – | –
